# Data: ChEMBL document CHEMBL5149984, “Discovery of HN37 as a Potent and Chemically Stable Antiepileptic Drug Candidate” (J Med Chem, 2021)
# Target: Cytochrome P450 2D6 (Homo sapiens, UniProt P10635)
# Experiment: Time dependent inhibition of human liver microsome CYP2D6 preincubated for 0.5 hrs in presence or absence of NADPH followed by substrate addition by LC-MS/MS method
# Type: ADME, microsomes
# How it was run: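 Human liver microsomes preincubated 0.5 h with 0.10–50 μM test compound, with or without NADPH, then CYP-specific probe substrate added and incubation continued. Metabolite measured by LC-MS/MS; % activity remaining relative to no-compound control; IC50 fitted by Probit model. For CYP3A4, midazolam 1′-hydroxylation and testosterone 6β-hydroxylation were read separately.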
# Chain of Cytochrome P450 2D6 (P10635 whole entry): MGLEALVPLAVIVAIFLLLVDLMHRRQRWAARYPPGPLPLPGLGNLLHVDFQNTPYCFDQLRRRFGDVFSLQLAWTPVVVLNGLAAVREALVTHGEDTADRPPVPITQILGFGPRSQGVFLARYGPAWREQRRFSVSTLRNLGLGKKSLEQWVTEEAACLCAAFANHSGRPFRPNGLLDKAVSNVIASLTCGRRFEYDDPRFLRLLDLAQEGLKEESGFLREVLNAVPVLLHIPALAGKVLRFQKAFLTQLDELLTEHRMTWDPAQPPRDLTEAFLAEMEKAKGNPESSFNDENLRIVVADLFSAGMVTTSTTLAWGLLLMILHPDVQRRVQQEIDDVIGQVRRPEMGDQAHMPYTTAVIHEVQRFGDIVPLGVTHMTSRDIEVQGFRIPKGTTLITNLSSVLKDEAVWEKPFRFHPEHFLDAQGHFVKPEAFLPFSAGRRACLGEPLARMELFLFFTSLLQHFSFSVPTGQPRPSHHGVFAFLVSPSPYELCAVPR
smiles,measurement,value
C#CCN(Cc1ccc(F)cc1)c1cc(C)c(NC(=O)OC)c(C)c1,IC50,> 50 µM
